In ChEMBL document CHEMBL1139962, “Synthesis and anthelmintic activity of cyclohexadepsipeptides with cyclohexylmethyl side chains” (Bioorg Med Chem Lett, 2007):

Columns and labels:
[1] = test system: Haemonchus contortus; test: Anthelmintic activity against Haemonchus contortus Rudolphi L3 larvae infected sheep assessed as reduction of faecal egg counts at 5 mg/kg, po; assay type: functional, Feces; set-up: scale not given: the % may be the effect or the level left
In short: (§1)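 Sheep experimentally infected with Haemonchus contortus Rudolphi L3 larvae; dosed after the parasite's prepatency period ended. Compound given orally in gelatine capsules. Faecal egg counts by McMaster method (Wetzel modification) on freshly obtained faeces, counted at regular intervals before and after treatment; activity expressed as reduction in egg counts.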

[2] = Partition coefficient, log P at pH 2.3; assay type: physicochemical; conditions: octanol/water
[3] = test system: Haemonchus contortus; test: Anthelmintic activity against Haemonchus contortus Rudolphi L3 larvae infected sheep assessed as reduction of faecal egg counts at 0.50 mg/kg, po; assay type: functional, Feces; set-up: scale not given: the % may be the effect or the level left; conditions: dose 0.5 mg/kg; in short: as §1
[4] = test system: Haemonchus contortus; test: Anthelmintic activity against Haemonchus contortus Rudolphi L3 larvae infected sheep assessed as reduction of faecal egg counts at 0.25 mg/kg, po; assay type: functional, Feces; set-up: scale not given: the % may be the effect or the level left; in short: as §1

Compound: CC[C@@H](C)[C@H]1C(=O)O[C@H](C(C)C)C(=O)N(C)[C@@H](Cc2ccccc2)C(=O)O[C@H](C(C)C)C(=O)N(C)[C@@H]([C@H](C)CC)C(=O)O[C@H](C(C)C)C(=O)N1C
- Activity [1]: >=95%
- logP [2]: 5.46

Compound: CC[C@@H](C)[C@H]1C(=O)O[C@H](C(C)C)C(=O)N(C)[C@@H](CC2CCCCC2)C(=O)O[C@H](C(C)C)C(=O)N(C)[C@@H]([C@H](C)CC)C(=O)O[C@H](C(C)C)C(=O)N1C
- Activity [3]: 75%
- logP [2]: 6.3

Compound: CC[C@@H](C)[C@H]1C(=O)O[C@H](C)C(=O)N(C)[C@@H](Cc2ccccc2)C(=O)O[C@H](C)C(=O)N(C)[C@@H]([C@H](C)CC)C(=O)O[C@H](C)C(=O)N1C
- Activity [4]: 50%
- logP [2]: 4.28

Compound: CC[C@@H](C)[C@H]1C(=O)O[C@H](C)C(=O)N(C)[C@@H](CC2CCCCC2)C(=O)O[C@H](C)C(=O)N(C)[C@@H]([C@H](C)CC)C(=O)O[C@H](C)C(=O)N1C
- Activity [4]: >=95%
- logP [2]: 4.91

Compound: CC(C)C[C@H]1C(=O)O[C@H](Cc2ccccc2)C(=O)N(C)[C@@H](CC(C)C)C(=O)O[C@H](C)C(=O)N(C)[C@@H](CC(C)C)C(=O)O[C@H](C)C(=O)N1C
- Activity [1]: <=50%
- logP [2]: 4.63

Compound: CC(C)C[C@H]1C(=O)O[C@H](CC2CCCCC2)C(=O)N(C)[C@@H](CC(C)C)C(=O)O[C@H](C)C(=O)N(C)[C@@H](CC(C)C)C(=O)O[C@H](C)C(=O)N1C
- Activity [4]: 75%
- logP [2]: 5.57
